Sampled rows, rich in hits. Any-hit rate of the full collection: about 3.3%.
Measles CPE = protection of cells from measles virus; AID 841; actives 1.5% (n = 140,000); protection (pct of control), % at 4 µM; Measles virus-infected cells, CPE protection, absorbance; in the data active means protection mostly above about 24%, no sharp cut-off; inactive means mostly below about 26%
IL1B NFkB pot = enhances IL-1B driven NFkB nuclear translocation. HUVEC IL-1B NFkB p65 nuclear translocation imaging. actives 0.3% (n = 94,000). AID 819. activation, % at 2 µM;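 active means activation above 40%, about the mean plus 3 SD, also judged a hit on visual image review; inconclusive means activation above 40% but not a hit on visual review; inactive means activation not above 40% and no visual hit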;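 further: percent activation is computed from the nuclear over cytoplasmic p65 intensity ratio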
FAK blocker = FAK (human) kinase inhibition. biochemical FAK kinase activity assay. inhibition, %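 (tested at 7 µM)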. actives 0.84% (n = 97,000); in the data active means inhibition above about 19%;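 further: 0% = DMSO and 100% = reference compound high control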
IL1B cytotox = toxic to HUVEC cells under IL-1B stimulation; HUVEC cell count loss, Hoechst imaging, IL-1B stimulated; cell count reduction, % at 2 µM; actives 0.41% (n = 94,000);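 active means cell count reduction more than 3 SD above the screen-wide mean, cut at about 70% in these data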;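 further: normalized per plate to untreated control cells as the no-loss baseline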
HIV Rev-RRE inh = HIV Rev-RRE protein-RNA interaction inhibition; Rev peptide-RRE RNA binding, FRET; inhibition, % at 8 µM; actives 0.79% (n = 97,000); AID 704;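 active means inhibition above the screen-wide mean plus 3 SD, cut at about 35% in these data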;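 further: 0% = median DMSO wells and 100% = median Neomycin B control wells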
Target sequence (P05866 whole entry, looked up): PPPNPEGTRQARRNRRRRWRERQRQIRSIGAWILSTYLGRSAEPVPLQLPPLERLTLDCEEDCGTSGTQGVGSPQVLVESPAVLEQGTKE
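Test system: Cy5-tagged RRE RNA duplex with fluorescein-tagged Rev peptide | Read-out: % inhibition of FRET ratio versus controls | Probe or stimulus: Labelled Rev peptide | Incubation: 5 min RNA-compound premix plus 15 min binding step, 25 °C | Technique: FRET fluorescence readout | Benchmarks: DMSO low control, neomycin B high control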
IL1B NFkB inh = blocks IL-1B driven NFkB nuclear translocation in HUVEC cells. inhibition, % at 2 µM. AID 796. HUVEC IL-1B NFkB p65 nuclear translocation imaging. actives 0.43% (n = 94,000);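 active means inhibition above about 30% together with a positive call from visual inspection of the well image, limit read from the data; inconclusive means inhibition above a set limit but visual check negative; inactive means inhibition not above a set limit, visual check negative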;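 further: nuclear over cytoplasmic p65 intensity ratio measured by imaging; 0% = IL-1B stimulated DMSO wells and 100% = unstimulated DMSO wells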
Active calls of the source: *; ? = inconclusive; nt = no result given; [ ] = dose if it differs, or a comment.

SMILES	Measles CPE	IL1B NFkB pot	FAK blocker	IL1B cytotox	HIV Rev-RRE inh	IL1B NFkB inh
CN1CCC(=NNC(=O)C(=O)NC2CCCCC2)CC1	1	11	-2	-13	0	-11
O=C(COc1ccc(F)cc1)NNC(=O)c1cc2ccccc2oc1=O	6	nt	nt	nt	nt	nt
O=C(N/N=C\c1ccc(F)cc1)c1cc(OCC(F)(F)F)ccc1OCC(F)(F)F	37*	-9	-3	-5	6	10
NC(=O)C1(N2CCCCC2)CCN(C2CC(=O)N(Cc3cccs3)C2=O)CC1 (stereo not given)	1	-32	-1	9	11	32*
Cc1ccc(C)c(N2C(=O)c3cc(N4CCOCC4)c([N+](=O)[O-])cc3C2=O)c1	11	nt	nt	nt	nt	nt
COc1ccc2nc(C)cc(N3CC(C)OC(C)C3)c2c1 (stereo not given)	27*	9	11	11	4	-9
O=[N+]([O-])c1cc(S(=O)(=O)Nc2ccccc2)ccc1NCc1ccccc1	37*	nt	nt	nt	nt	nt
COc1ccc(Cl)cc1NC(=O)CC(C)c1ccccc1 (stereo not given)	18	-97	1	80*	7	97*
C/C(CC(=O)Nc1cc(C)cc(C)c1)=N\NC(=O)c1ccccn1	69*	nt	nt	nt	nt	nt
CN(CCC#N)C(=O)c1ccc(CNS(=O)(=O)c2ccc(F)cc2)cc1	9	-100	-4	86*	3	100*
CCCCOc1ccc(C(C)NC(=O)C2CCCN(S(=O)(=O)CC)C2)cc1 (stereo not given)	38*	20	0	-17	-2	-20
COc1ccccc1NC(=O)CSc1nnc(CNC(=O)COc2ccc(Cl)cc2)o1	2	40*	-1	-26	10	-40
Oc1ccc(NCc2ccccc2OCc2ccccc2)cc1	41*	nt	nt	nt	nt	nt
COc1cccc(-c2cc(C(=O)NCCCn3ccnc3)c3ccccc3n2)c1	9	nt	nt	nt	nt	nt
CC(C)[C@H](NS(=O)(=O)c1ccccc1)C(=O)OCC(=O)N1N=C(c2ccc(Cl)cc2)CC1c1ccco1 (stereo not given in full)	16	nt	nt	nt	nt	nt
CCNc1ccc(Br)cc(C(=O)/C=C/c2ccccc2Cl)c1=O	nt	9	0	-24	77*[fluorescence artefact?]	-9
Cc1cc(C)n(-c2nc3nonc3nc2Nc2cccc(C)c2C)n1	31*	4	-1	-27	33	-4
Cc1ccc(OCC(=O)Nc2sc3c(c2C#N)CCC3)cc1	nt	59*	7	25	5	-59
COCCn1c(N)c(C#N)c2nc3ccccc3nc21	6	3	4	-7	-1	-3
COc1ccc(C(=O)c2ccc(N3CCN(C(=O)c4ccc(F)cc4)CC3)c(F)c2)cc1Br	56*	16	2	-8	0	-16
CN1/C(=C\C(=O)c2ccccc2Cl)c2ccccc2CC1(C)C	17	nt	nt	nt	nt	nt
Cc1ccc(-c2nnn(CC(=O)N(CC3CCCO3)C(C(=O)NC(C)(C)C)c3ccc(F)cc3)n2)o1 (stereo not given)	11	20	-7	1	-3	-20
COc1ccccc1OCC(=O)NCC1CCCCC1	1	-96	1	94*	0	96*
COc1cc(NC(=O)CSc2nc3c(C)ccc(C)c3cc2C)c(C(=O)O)cc1OC	4	nt	nt	nt	nt	nt
Cc1cc[n+](-c2nc([O-])sc2/C=N/Nc2ccc([N+](=O)[O-])cc2)cc1	49*	10	1	2	6	-10
SMILES	Measles CPE	IL1B NFkB pot	FAK blocker	IL1B cytotox	HIV Rev-RRE inh	IL1B NFkB inh
O=C(Cn1c2ccccc2c(=O)c2ccccc21)Nc1cccc(F)c1	12	nt	nt	nt	nt	nt
FC(F)Oc1ccc(NC(=S)NCc2ccccc2)cc1Cl	8	-30	1	-18	6	30*
O=S(=O)(c1ccccc1)N1CCN(CC(O)COc2ccc3c(c2)CCC3)CC1 (stereo not given)	31*	-4	-1	7	9	4
COCCN(C(=O)Cc1cccs1)c1nnc(-c2cccnc2)s1	20*	14	-2	-8	-2	-14
N#C/C(=C/N1CCOCC1)c1ccccc1	5	5	2	6	5	-5
COC(C(=O)Nc1ccc(S(=O)(=O)Nc2c(C)cccc2C)cc1)c1ccccc1 (stereo not given)	5	nt	nt	nt	nt	nt
CN(CC(=O)Nc1ccccn1)S(=O)(=O)c1ccc(Cl)cc1	19	16	-2	-20	0	-16
Cc1cc(S(=O)(=O)Nc2ccc(F)cc2)c(C)s1	6	-12	1	89*	8	12
Cc1cccc(/C=C2\CS/C(=C\c3cccc(C)c3)C2=O)c1	5	-54	-1	-10	26	54*
Cc1cc[n+](CC(=O)Nc2cc(C(F)(F)F)ccc2Cl)cc1	21	-6	3	19	-1	-6
CN(C)c1ccc(/C=C/c2ccncc2)cc1	19	3	0	-3	72*	-4
Cc1ccc(-n2c3c(cc(C(=O)O)c2=O)C(=O)CC(C)(C)C3)cc1	55*	-3	-11	-14	5	3
Cc1ccc(N=Cc2sc(O)c3ccccc23)cc1	1	28	-3	-19	132*[fluorescence artefact?]	-28
CC(OC(=O)CNC(=O)c1ccccc1F)C(=O)Nc1nc(-c2ccccc2)cs1 (stereo not given)	4	nt	nt	nt	nt	nt
Cc1cc(C(=O)Nn2c(-c3ccc(Br)cc3)nc3ccccc3c2=O)ccc1[N+](=O)[O-]	15	nt	nt	nt	nt	nt
COC(=O)c1ccc(Cn2nnc3ccccc3c2=O)o1	20	-1	1	17	2	1
c1ccc(CCCNc2ncnc3nc[nH]c23)cc1	15	nt	nt	nt	nt	nt
O=C1c2cccc3c(N4CCCCC4)ccc(c23)C(=O)N1CCO	1	1	4	-10	118*[fluorescence artefact?]	-1
Cc1ccc2c(CN3CCCc4ccccc43)cc(=O)oc2c1C	8	-7	-8	-102	57*	7
CCC(C)OC(=O)C1=C(C)NC2=C(C(=O)C(C(=O)OC)C(C)C2)C1c1ccc(N(C)C)cc1 (stereo not given)	58*	0	2	-5	1	0
CCCCCc1nnc(NC(=O)Cn2cnc3ccccc3c2=O)s1	6	nt	nt	nt	nt	nt
O=C(CCCC(=O)N(CC(=O)NC1CCCC1)C1CCCC1)Nc1ccccn1	70*	10	-1	-12	-1	-10
CCNc1ccccc(C(=O)/C=C/c2ccc3c(c2)OCO3)c1=O	17	5	1	-1	55*	-5
CCOC(=O)c1ccc(-n2c(N)c(C(=O)NCc3ccco3)sc2=S)cc1	51*	2	-4	-16	4	-2
Cn1c(=O)c2c(nc(NCc3ccc4c(c3)OCO4)n2Cc2ccccc2)n(C)c1=O	11	-2	1	0	4	2
CCOC(=O)CCCCC(=O)NC(CO)C(=O)NC (stereo not given)	17	21	2	15	5	-21
CCCCOC(=O)Nc1ccc(S(=O)(=O)Nn2cnnc2)cc1	18*	nt	nt	nt	nt	nt
CCC(C)NS(=O)(=O)c1ccc(NC(=O)C(Sc2ccccc2)c2ccccc2)cc1 (stereo not given)	32*	nt	nt	nt	nt	nt
O=C(CCl)NC(=O)NC12CC3CC(CC(C3)C1)C2	7	nt	nt	nt	nt	nt
CCC(C)c1ccc(NC(=S)NN2CCOCC2)cc1 (stereo not given)	31	nt	nt	nt	nt	nt
